Screens (PubChem BioAssay)
MrgX1 antagonist – antagonists of human MrgX1 receptor. Q96LB2. MRGX1-HEK293 calcium flux, Fluo-4, BAM8-22 antagonism; hits give low values. B-score at 10 µM. 310,000 tested, 1.3% active. AID 588676;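 active = calcium-response B-score plate-corrected more than 3 library SD below zero, starting fluorescence within 5 deviations, no agonist response on first addition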;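 note: peak minus trough fluorescence over baseline after final BAM8-22 challenge near maximal dose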
Target sequence (Q96LB2 whole entry, looked up): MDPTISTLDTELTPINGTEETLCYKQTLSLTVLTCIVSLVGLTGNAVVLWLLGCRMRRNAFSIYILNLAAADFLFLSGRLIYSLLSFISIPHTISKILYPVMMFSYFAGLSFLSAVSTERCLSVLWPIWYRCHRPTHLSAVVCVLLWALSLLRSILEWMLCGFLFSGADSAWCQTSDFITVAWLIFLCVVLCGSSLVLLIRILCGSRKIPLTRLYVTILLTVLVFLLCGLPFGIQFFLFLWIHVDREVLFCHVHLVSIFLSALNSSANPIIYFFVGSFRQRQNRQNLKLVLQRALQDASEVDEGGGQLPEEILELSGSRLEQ
MrgX1 PAM – human MrgX1 positive allosteric modulation, primary screen. 310,000 tested, 0.63% active. AID 588675. MrgX1-HEK293, Fluo-4 calcium flux, FDSS; hits give high values. B-score at 10 µM;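 active = plate-corrected calcium response at least 3 library SD above typical, normal starting fluorescence, not activating the receptor alone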;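 note: compound read alongside a low EC10 to EC30 dose of BAM8-22 agonist; peak minus trough fluorescence over baseline measured at the second addition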
RGS4 block – inhibitors of human RGS4; 310,000 tested, 0.45% active; B-score at 10 µM; HEK293 M3R/RGS4 inducible, Fluo-4 calcium flux; hits give high values; triggered by carbachol at its EC20; P49798; AID 463165;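 active = B-score, a plate-corrected calcium signal, over three deviations above library mean, with baseline fluorescence within five deviations of library mean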;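 note: RGS4 expression induced by doxycycline in cells with stable M3 receptor; B-score is computed from the integrated fluorescence ratio over baseline after carbachol; higher B-score means a larger calcium signal and so more RGS4 inhibition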
Target sequence (P49798 whole entry, looked up): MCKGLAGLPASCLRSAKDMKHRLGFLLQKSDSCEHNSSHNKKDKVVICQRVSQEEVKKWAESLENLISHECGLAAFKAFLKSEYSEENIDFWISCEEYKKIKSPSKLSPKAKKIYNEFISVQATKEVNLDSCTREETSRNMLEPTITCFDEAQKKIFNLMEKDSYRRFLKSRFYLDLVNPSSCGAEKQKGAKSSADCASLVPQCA
RGS4 pot – RGS4 potentiation or activation; HEK293 M3R/inducible RGS4, carbachol calcium flux Fluo4; hits give low values; B-score at 10 µM; 310,000 tested, 0.92% active; AID 463111;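 active = B-score of the integrated calcium signal more than 4 SD below the library mean, with starting fluorescence not abnormally high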;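 note: negative B-score means reduced calcium response which marks RGS4 activation or potentiation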
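System – HEK293 FlpIn-TREx cells, stable M3R, doxycycline-inducible RGS4 · Reagent – ECmax carbachol challenge · Times – compound preincubation 20 min at room temperature before agonist · Technique – Fluo4 fluorescence kinetic imaging of calcium · Measure – B score of integrated Fluo4 ratio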
MrgX1 agonist – activates human MrgX1 receptor signaling. Q96LB2. MrgX1-HEK293 cells, Fluo-4 calcium fluorescence, agonist mode; hits give high values. B-score at 10 µM. 310,000 tested, 0.44% active. AID 588627;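 active = calcium response B-score plate-corrected fluorescence ratio at least 3 library SD, with starting fluorescence B-score inside 5 SD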
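Material – MrgX1-expressing HEK293 cells · Input – 15,000 cells seeded per well · Dosing – compound as first of three additions · Times – overnight seeding, then 1 h dark dye loading · Measured by – kinetic Fluo-4 NW fluorescence of intracellular calcium · Read-out – B-scored fluorescence response ratio · Benchmarks – positive and negative control wells on each plate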
MrgX1 antag conf – human MrgX1 receptor antagonism, re-confirmation screen; shares compounds with MrgX1 antagonist; MrgX1-HEK293, BAM8-22 calcium flux, Fluo-4; hits give low values; remaining BAM8-22 calcium response % of control (hits give low values), % at 10 µM; 2,300 tested, 19% active; AID 602420;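 active = remaining agonist calcium response no higher than 100% minus 3 SD of agonist-only control wells, with starting fluorescence near control levels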;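 note: agonist BAM8-22 given at a near maximal EC90 to ECmax level; peak minus minimum fluorescence divided by baseline after agonist addition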
HEK293 Ca flux – activity in parental HEK293 cells lacking MrgX1 | shares compounds with MrgX1 antagonist | Fluo-4 calcium fluorescence, FDSS | fluorescence ratio F(max-min)/F0 at 10 µM | 4,000 tested, 2% active | AID 624111;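 active = duplicate-averaged calcium fluorescence ratio at least three times the standard deviation of buffer wells, a nonspecific response in parental cells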
HEK293 Ca counter – counter-screen for MrgX1 allosteric activators: effect in parental HEK293 cells; fluorescence ratio F(max-min)/F0 at 10 µM; parental HEK293 calcium flux, Fluo-4 fluorescence ratio; hits give high values; shares compounds with MrgX1 antagonist; 4,000 tested, 0.4% active; AID 624114;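 active = calcium fluorescence ratio, averaged over duplicates, at least 3 SD of the buffer-well ratio, meaning a nonspecific response in receptor-free cells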;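 note: untransfected parental HEK293 lacking MrgX1 used as counterscreen for MrgX1 allosteric activators; fluorescence change taken during the second addition on a kinetic imager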
HEK293 Ca cntr2 – activity in parental HEK293 cells lacking MrgX1 receptor. Fluo-4 calcium fluorescence (FDSS); hits give high values. 4,000 tested, 8.7% active. fluorescence ratio F(max-min)/F0 at 10 µM. shares compounds with MrgX1 antagonist. AID 624115;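 active = calcium fluorescence ratio at least three times the spread of buffer wells, meaning a non-specific response in parental cells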
Active calls of the source: *; i = inactive; . = no result shown. Rows were chosen to be rich in hits. Some 3.5% of all compounds tested hit in one or more screens of this group.

SMILES	MrgX1 antagonist	MrgX1 PAM	RGS4 block	RGS4 pot	MrgX1 agonist	MrgX1 antag conf	HEK293 Ca flux	HEK293 Ca counter	HEK293 Ca cntr2
Cc1ccc(NC(=O)CCNS(=O)(=O)c2cc(Br)cnc2N)c(Cl)c1	-5.5*	i	i	i	i	i	i	i	i
COc1ccc(-c2nc3ccccc3c(=O)n2CCOc2c(C)cccc2C)cc1	-4.6*	i	i	i	i	i	0.2*	i	i
Cc1ccccc1C(=O)Oc1cc(N)n(S(C)(=O)=O)n1	i	i	i	i	i	.	.	.	.
CC(C)S(=O)(=O)c1cnc(-c2cccnc2)nc1N	i	i	i	i	i	.	.	.	.
CN(Cc1cccc(F)c1)C(=O)C(c1ccccc1)c1ccccc1	i	i	i	i	i	.	.	.	.
O=C(O)c1ccc(NC2=C(Cl)C(=O)c3ccccc3C2=O)cc1	-18*	i	i	-7.3*	i	14%*	i	i	i
CCOC(=O)[C@@H]1[C@H]2COc3cc(OC)ccc3[C@@H]2N2C(=O)N(c3ccc(Br)cc3)C(=O)[C@]12C	i	i	i	i	i	.	.	.	.
COc1ccc(NC(=O)N2CCCc3ccccc32)cc1	i	i	i	i	i	.	.	.	.
O=C(Nc1ccc(Cl)c(Cl)c1)Nc1ccccc1O	-5.5*	i	i	i	i	i	i	i	i
CCN(C(=O)c1cccc(Br)c1)C1CCS(=O)(=O)C1 (stereo not drawn)	i	i	i	i	i	.	.	.	.
O=C(CCSc1ccc(Cl)cc1)NC1CCCC1	i	i	i	i	i	.	.	.	.
OCCNc1nc(Nc2ccc(Br)cc2)nc2ccccc12	-6.9*	i	i	i	i	73%*	i	i	i
COc1ccc(CN2CCC(N3CC(C)OC(C)C3)CC2)c(OC)c1 (stereo not drawn)	-4.8*	i	i	i	i	i	i	i	i
COCC(=O)Nc1nnc(COc2ccc(Cl)cc2)s1	-7.1*	i	i	i	i	i	i	i	i
Cc1ccccc1CN1CCN(S(=O)(=O)c2cccs2)CC1	-4.6*	i	i	i	i	i	i	i	i
CCCCn1c(N)c(N(CC(C)C)C(=O)COC(=O)C2(c3ccccc3)CC2)c(=O)[nH]c1=O	i	i	i	i	i	.	.	.	.
CCN(CC(=O)Nc1ccc2c(c1)OCCO2)C(=O)C1CC(=O)N(c2ccc(OC)cc2OC)C1 (stereo not drawn)	i	i	i	i	i	.	.	.	.
Nc1nnnn1/N=C/c1cc(Br)ccc1O	i	i	i	i	i	.	.	.	.
Cc1ccc(N2CC(NC(=O)C3CC3)CC2=O)cc1 (stereo not drawn)	i	i	i	i	i	.	.	.	.
CCCn1nc(NS(C)(=O)=O)c2cc3cccc(C)c3nc21	i	i	i	i	i	.	.	.	.
CCn1ccnc1CN1CCN(CCC(C)C)C(CCO)C1 (stereo not drawn)	-6.2*	i	i	i	i	i	i	i	i
O=C(CCS(=O)(=O)Cc1ccccc1)NC1CCCCC1	-4.9*	i	i	i	i	i	i	i	i
COc1ccc(Cc2nnc(NS(C)(=O)=O)s2)cc1	-6.4*	i	i	i	i	i	i	i	i
C=CCNC(=O)c1c(CS(=O)(=O)c2ccccc2)noc1C(=O)NCc1ccccc1	i	i	.	.	i	.	.	.	.
O=C(CSc1n[nH]c(-c2ccncc2)n1)Nc1ccc(Cl)c(C(=O)O)c1	i	i	i	i	i	.	.	.	.
SMILES	MrgX1 antagonist	MrgX1 PAM	RGS4 block	RGS4 pot	MrgX1 agonist	MrgX1 antag conf	HEK293 Ca flux	HEK293 Ca counter	HEK293 Ca cntr2
O=C(Nc1ccc2cn[nH]c2c1)c1c(Cl)cccc1Cl	i	i	i	i	i	.	.	.	.
CCOc1ccc(Br)cc1CC(=O)O	i	i	i	i	i	.	.	.	.
O=C(NCC1CCCO1)c1csc(Nc2cccc3ccccc23)n1 (stereo not drawn)	i	i	i	i	i	.	.	.	.
CCOC(=O)C1CCCN(C(=O)CSCc2ccccc2)C1 (stereo not drawn)	-8.9*	i	i	i	i	i	i	i	i
CC(C)(C)C(=O)Nc1ccc(S(=O)(=O)Nc2nccs2)cc1	i	i	i	i	i	.	.	.	.
CN1CCCC(CN2c3ccccc3Sc3ccccc32)C1 (stereo not drawn)	i	i	i	i	i	.	.	.	.
CC(=O)Nc1ccc(/C=C/C(=O)c2ccc3c(c2)OCCO3)cc1	i	i	i	i	i	.	.	.	.
CCc1ccc(C(=O)COC(=O)CNC(=O)c2cccs2)cc1	-6.2*	i	i	i	i	i	i	i	i
Fc1ccc(C(c2nnnn2Cc2cccs2)N2CCN(C3CCCC3)CC2)cc1 (stereo not drawn)	-7.1*	i	i	i	i	i	i	i	i
Cc1nc(-c2ccc(S(=O)(=O)N3CCN(C4c5ccccc5-c5ccccc54)CC3)s2)cs1	-5.3*	i	i	i	i	i	i	i	i
Oc1ccc(C=Nc2cccc3ccccc23)c(O)c1	i	i	i	i	i	.	.	.	.
O=C(CSc1nnc(CNC(=O)c2cccs2)o1)NC1CCCCC1	-7.1*	i	i	i	i	i	i	i	i
COc1ccc(-c2cn3c(C)c(C(=O)Nc4cccc(C)n4)sc3n2)cc1	-5.3*	i	i	i	i	82%*	i	i	i
